M5 ag: human M5 muscarinic receptor agonists, primary screen, CHO-K1 cells, Fluo-8 calcium fluorescence | Muscarinic acetylcholine receptor M5 (Homo sapiens), P08912 | CHO-K1 hM5 cells; 0% DMSO wells, 100% maximal acetylcholine response | activation, % at 3 µM | 360,000 compounds, 0.19% hits | AID 624037, 2012;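 active = activation above the run's mean over test compounds plus 3 SD, cut at about 23% in these data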;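 note: signal is peak over basal fluorescence ratio across the kinetic read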
Target sequence (P08912 whole entry, looked up): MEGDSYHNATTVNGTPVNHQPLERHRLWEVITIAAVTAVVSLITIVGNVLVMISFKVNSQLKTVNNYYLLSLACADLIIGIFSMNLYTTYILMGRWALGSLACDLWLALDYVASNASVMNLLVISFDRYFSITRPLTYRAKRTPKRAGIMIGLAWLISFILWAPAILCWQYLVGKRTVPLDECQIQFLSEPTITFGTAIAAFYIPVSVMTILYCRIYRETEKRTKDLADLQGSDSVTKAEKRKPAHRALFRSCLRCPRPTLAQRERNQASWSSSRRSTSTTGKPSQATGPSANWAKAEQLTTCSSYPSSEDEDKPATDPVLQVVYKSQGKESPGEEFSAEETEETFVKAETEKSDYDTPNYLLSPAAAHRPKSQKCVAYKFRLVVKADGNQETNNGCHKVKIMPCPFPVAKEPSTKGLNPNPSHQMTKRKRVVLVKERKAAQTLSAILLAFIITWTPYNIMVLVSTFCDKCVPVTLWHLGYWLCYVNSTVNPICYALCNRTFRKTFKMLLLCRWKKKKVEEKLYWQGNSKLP
M5 PAM: human M5 muscarinic receptor positive allosteric modulators, primary screen, CHO-K1 cells, Fluo-8 calcium fluorescence. Muscarinic acetylcholine receptor M5 (Homo sapiens), P08912. CHO-K1 hM5, ACh EC20 PAM; 0% = ACh EC20, 100% = ACh EC100. activation, % at 3 µM. 360,000 compounds, 0.3% hits. AID 624038, 2012;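 active = activation above the run cutoff, the mean activation of all test compounds plus 3 SD, cut at about 18% in these data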
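System: CHO-K1 hM5 cells. Reagent: acetylcholine, EC20 level. Compound dosing: single dose, 3 µM nominal final test concentration. Timing: Post-acetylcholine fluorescence recording 140 s. Detection: Fluo-8 calcium fluorescence. Read-out: % activation, ACh-normalized. Benchmarks: ACh EC20 and EC100 wells. Repeats: singlicate, one well per test compound.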
M4 antag: human M4 muscarinic receptor antagonists, primary screen, CHO cells, Fluo-8 calcium fluorescence | Muscarinic acetylcholine receptor M4 (Homo sapiens), P08173 | CHO-hM4 cells, ACh EC80 | inhibition, % at 3 µM | 360,000 compounds, 0.73% hits | AID 624125, 2012;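 active = inhibition above its plate's cutoff, the mean inhibition of sample wells plus 3 SD, cut at about 27% in these data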;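 note: 0% = acetylcholine EC80 with DMSO and 100% = DMSO without agonist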
CHRM5 antagonist: human M5 muscarinic receptor antagonists, primary screen, CHO cells, Fluo-8 calcium fluorescence; AID 624040, 2012; inhibition, % at 3 µM; 360,000 compounds, 0.59% hits; CHO-hM5 cells, ACh EC80;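 active = inhibition above a per-plate cutoff, the mean of that plate's test compounds plus 3 SD, cut at about 27% in these data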;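 note: 0% = acetylcholine EC80 with DMSO and 100% = DMSO without agonist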
M4 ag: human M4 muscarinic receptor agonists, primary screen, CHO-K1 cells, Fluo-8 calcium fluorescence | CHO-K1 hM4/Gqi5; vehicle 0%, full acetylcholine response 100% | Muscarinic acetylcholine receptor M4 (Homo sapiens), P08173 | 360,000 compounds, 0.14% hits | AID 624127, 2012 | activation, % at 3 µM;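 active = activation above the run mean over all test wells plus 3 SD, cut at about 32% in these data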;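 note: peak over basal fluorescence ratio per well then scaled between controls; 0% = DMSO wells and 100% = acetylcholine at EC100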
M4 PAM: human M4 muscarinic receptor positive allosteric modulators, primary screen, CHO-K1 cells, Fluo-8 calcium fluorescence | activation, % at 3 µM | Muscarinic acetylcholine receptor M4 (Homo sapiens), P08173 | 360,000 compounds, 0.4% hits | CHO-K1 hM4/Gqi5, ACh EC20; 0% = ACh EC20, 100% = maximal ACh;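 active = activation above its plate's cutoff, the mean activation of sample wells plus 3 SD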
The depositor's hits bear a star. In the library only some 1.9% were active in any assay of this set; here they are far more common.

SMILES | M5 ag | M5 PAM | M4 antag | CHRM5 antagonist | M4 ag | M4 PAM
Cc1ccc(S(=O)(=O)NCCNS(=O)(=O)c2ccc(C)cc2)cc1 | -1.5 | -6.5 | 4.0 | 4.1 | 4.9 | -0.7
O=c1c(O)c(-c2cccs2)oc2ccc(Cl)cc12 | 65.6* | -22.0 | 32.2* | 30.9* | 344.0* | -17.8
C/C(CC(=O)Nc1cccnc1)=N\NC(=O)c1ccc([N+](=O)[O-])c(Cl)c1 | -1.1 | 1.3 | -10.0 | -10.7 | -0.1 | 6.2
CC1(C(=O)Nc2ccc(F)cc2F)CCN1C(=O)Cc1ccccc1 (centres undefined) | 0.3 | -2.2 | 0.6 | 2.4 | -0.2 | 1.5
O=C(Nc1cnccn1)c1ccc(Cl)cc1 | -2.0 | -3.0 | -4.9 | 10.0 | 2.4 | 1.2
COc1ccc(-c2csc(C(C)(O)c3ccccc3)n2)cc1OC (centres undefined) | -1.3 | 1.5 | -5.9 | -4.9 | 1.8 | 6.3
COc1cccc(CNC(=O)CCC2CCCN(c3cc(C)nc(N4CCCC4)n3)C2)c1 (centres undefined) | -9.2 | 2.5 | 28.4* | 6.6 | 0.2 | -23.1
Cc1ccc(S(=O)(=O)N2CCC(C(N)=O)CC2)cc1C(=O)NC1CCCCC1 | 2.2 | 10.9 | -7.0 | -6.5 | 0.3 | 20.6*
CN(C(=O)CSc1nc2[nH]ncc2c(=O)[nH]1)c1ccccc1 | -1.7 | 7.2 | -7.9 | -15.5 | 0.1 | 18.5*
COc1ccc(-c2nc3ccccc3nc2-c2ccc(OC)c(OC)c2)cc1OC | -13.1 | -7.2 | -1.2 | 38.6* | 7.9 | -0.2
Cc1ccn(CCNC(=O)C2CCC(=O)N(Cc3ccc(Cl)cc3)C2)n1 (centres undefined) | -2.5 | 4.0 | 0.4 | 11.0 | 0.4 | 9.3
COc1ccc(-c2c[n+]3c(n2-c2ccccc2)SCC3)cc1 | -16.8 | 5.9 | 21.8 | -0.1 | 0.3 | -11.8
COc1ccc(NC(=O)CS(=O)CC(=O)Nc2ccc(OC)c(OC)c2)cc1 (centres undefined) | -3.3 | 12.9 | -3.9 | -7.4 | 0.7 | 30.4*
CCn1c(SCC(=O)Nc2ccccc2C)nc2nc3c(cc2c1=O)COC(C)(C)C3 | -2.1 | 0.0 | 0.4 | 6.2 | 3.7 | -9.5
O=C(N/N=C/c1ccccc1)c1ccc(NC(=O)c2ccc(F)cc2)cc1 | -0.2 | 20.1* | 15.6 | 17.0 | 13.4 | 23.9*
Cc1ccc(CN2C(=O)CSCC2(C)C(=O)NCc2ccccc2)cc1 (centres undefined) | 2.1 | -5.0 | 12.4 | 11.5 | 1.4 | -7.1
O=C(CNC(=O)c1ccc(-c2ccccc2)cc1)OCc1ccc(Br)cc1 | -0.7 | 3.3 | 4.1 | -4.0 | 1.2 | -2.0
Cc1cccc(N2C(=O)c3cccc4c(N)ccc(c34)C2=O)c1 | 379.9* | -30.5 | 29.2* | 50.9* | 103.8* | -18.1
CCOC(=O)c1ccc(C(=O)OCC)nc1 | -0.8 | 20.7* | -2.2 | -9.4 | 0.9 | 0.6
COc1ccc(C2NCCc3c2[nH]c2ccccc32)cc1COc1ccc(F)cc1 (centres undefined) | 6.8 | 3.4 | 36.8* | 12.2 | 27.8 | -4.1
CCOC(=O)C1CCN(S(=O)(=O)c2ccc3c(c2)N(C(C)=O)CC(C)S3)CC1 (centres undefined) | 5.2 | -9.9 | 0.4 | 6.3 | 6.5 | -4.3
CN(C)c1cccc(C(=O)OCC(=O)Nc2nccs2)c1 | 0.4 | -2.2 | -3.7 | -11.4 | 0.8 | 12.5
CC(=O)Nc1ccc(-n2c(=O)c3ccccc3c3ccccc3c2=O)cc1 | 1.4 | -5.6 | -9.7 | 8.3 | 2.2 | 18.6

High-throughput results (PubChem BioAssay)
